High-throughput results from PubChem.
bovine MsrA act = activators of bovine methionine sulfoxide reductase A. activation, % at 10.6 µM. actives 0.3% (n = 360,000). purified bovine MsrA, absorbance read-out; in the data active = activation above about 7.5%;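 also: 0% = vehicle and 100% = reference activator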
MC4R ag barr = human MC4R agonism via beta-arrestin | activation, % at 8.9 µM | AID 540308 | U2OS MC4R beta-arrestin complementation, luminescence; percent of melanotan II response, DMSO zero | actives 0.98% (n = 360,000);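 active = activation above a per-plate cutoff, the mean activation of sample wells on that plate plus 3 SD, cut at about 8% in these data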
Target sequence (P32245 whole entry, looked up): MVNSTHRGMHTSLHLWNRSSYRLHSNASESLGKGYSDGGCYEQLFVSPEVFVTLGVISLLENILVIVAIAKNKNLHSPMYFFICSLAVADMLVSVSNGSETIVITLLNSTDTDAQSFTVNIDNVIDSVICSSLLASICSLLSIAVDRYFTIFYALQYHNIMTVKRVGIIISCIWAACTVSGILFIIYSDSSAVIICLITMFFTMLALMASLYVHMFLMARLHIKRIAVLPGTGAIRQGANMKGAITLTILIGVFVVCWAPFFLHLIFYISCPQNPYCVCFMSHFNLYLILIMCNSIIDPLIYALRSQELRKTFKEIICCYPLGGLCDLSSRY
MsrA inh = inhibits bovine methionine sulfoxide reductase A. purified bovine MsrA, absorbance read-out. inhibition, % at 15.5 µM. actives 0.75% (n = 360,000); in the data active = inhibition above about 4.5%;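 also: 0% = vehicle wells with enzyme and 100% = reference inhibitor wells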
MC4R antag cAMP = human MC4R antagonism in cAMP assay; inhibition, % at 6.5 µM; P32245; actives 0.48% (n = 360,000); MC4R-expressing cells, MTII-stimulated cAMP, LANCE TR-FRET;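 active = inhibition above its plate's cutoff, the mean of tested wells on that plate plus 3 SD, cut at about 29% in these data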;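 also: 0% = Melanotan II alone and 100% = Melanotan II plus saturating MCL0020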
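Material: human MC4R-expressing U2OS cells. Probe or stimulus: Melanotan II challenge. Dosing: 6.5 µM single dose. Times: 30-min compound, 1-h challenge, 1-h detection, room temperature. Technique: TR-FRET with Eu-cAMP and labeled anti-cAMP, 671 nm. Replication: singlicate.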
MsrA activ conf = bovine methionine sulfoxide reductase A activation confirmed. shares compounds with bovine MsrA act. purified bovine MsrA, absorbance read-out. activation, % at 10.6 µM. actives 12% (n = 1,000). AID 602270; in the data active = activation above about 4%;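 also: enzyme coupled to thioredoxin and thioredoxin reductase with NADPH; 0% = vehicle wells and 100% = reference activator wells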
An asterisk follows results filed as active; x = no result shown. This is a sample that favours compounds with a hit; in the whole collection about 2.3% have one here.

SMILES | bovine MsrA act | MC4R ag barr | MsrA inh | MC4R antag cAMP | MsrA activ conf
COc1ccccc1CC(=O)NCC1CCCO1 (stereo unspecified) | 8.4* | -1 | 0 | -5 | 0
CCOc1cc(C(=O)Nc2cc(F)ccc2C)ccc1OCC(=O)N1CCOCC1 | -2 | 0 | 0 | 11 | x
C=CCn1c(SCC(=O)NC2(C#N)CCCCC2)nnc1-c1ccncc1 | -1 | -5 | 0 | 16 | x
CCCCn1c(SCC(=O)NCc2ccco2)nc2ccccc2c1=O | -1 | -4 | 0 | 8 | x
COc1ccc(CCN2C(=O)C=CC2=O)cc1OC | -11 | -4 | -1 | 14 | x
COc1ccc(/C=N/NC(=S)Nc2ccccc2)cc1COc1ccc(Br)cc1 | -4 | 3 | 2 | 14 | x
O=C(c1cnc2sccn2c1=O)N1CCN(c2ccccc2Cl)CC1 | -14 | 4 | 1 | -1 | x
Cc1nnc(SCCCn2c(N3CCN(c4ccccc4)CC3)nc3c2c(=O)[nH]c(=O)n3C)s1 | -10 | 2 | -1 | -2 | x
Nc1nc(=S)ss1 | 38* | -3 | 1 | 8 | 28*
O=C(Nc1ccc2ncccc2c1)c1ccccc1 | 0 | 1 | -1 | 5 | x
Nc1c(C(=O)N/N=C/c2cccnc2)oc2nc(-c3ccco3)cc(-c3ccco3)c12 | -6 | -2 | 2 | -6 | x
CCC(C)(C)n1nnnc1C(c1ccc(C)cc1)N1CCN(Cc2ccc3c(c2)OCO3)CC1 (stereo unspecified) | 8.7* | 0 | 0 | -1 | -1
CCCCn1nnnc1C(c1cc2ccccc2o1)N1CCCC1 (stereo unspecified) | 11* | x | 0 | x | -1
COc1ccc(NC(=O)c2csc3c2CCCC3)cc1 | -2 | -2 | x | -5 | x
CN(C)C(=O)c1cccc(-c2cc(NC=O)c3ncc(-c4ccc(F)c(Cl)c4)n3c2)c1 | 9.3* | 4 | 1 | 0 | 1
CCn1c(=O)cc(OCC(=O)O)c2ccccc21 | 14* | -1 | -2 | 4 | -1
CC(C)[C@H](NC(=O)c1ccccc1)C(=O)OCc1nc2scc(-c3ccccc3)c2c(=O)[nH]1 | 13* | -1 | 0 | 16 | 6.3*
CCOC(=O)C1=C(C)NC2=C(C(=O)CCC2)C1c1cccnc1 (stereo unspecified) | -3 | -1 | 2 | 9 | x
CCc1nnc(N/N=C\c2ccc(OC(C)=O)c(OC)c2)n1N | 12* | 1 | 1 | -7 | -2
CCOC(=O)c1nn(-c2ccccc2)c(=O)cc1SC(C)CC (stereo unspecified) | -1 | 3 | 0 | 20 | x
Cc1oc2c(c1C(=O)c1ccccc1)C(=O)C(=O)c1ccccc1-2 | 9.3* | 3 | 1 | -10 | 13*
Cc1ccc(NC(=O)COC(=O)COc2ccc(Cl)cc2)c([N+](=O)[O-])c1 | 16* | 0 | 0 | 4 | -1
O=C1NCCN(Cc2ccc(Cl)c(F)c2)C1CC(=O)N1CCCCO1 (stereo unspecified) | 8.6* | -2 | -1 | 8 | -2
Cn1nnnc1SCC(=O)N1CCc2ccccc21 | 17* | 0 | 0 | 1 | -3
CC(C)(C)OC(=O)NCc1ccc(CNC(=O)c2[nH]cnc2C(=O)NC2CCN(C(=O)OC(C)(C)C)CC2)cc1 | 12* | 1 | x | -4 | 2
SMILES | bovine MsrA act | MC4R ag barr | MsrA inh | MC4R antag cAMP | MsrA activ conf
COC(=O)c1sccc1NC(=O)CN1CCN(c2ccc(F)cc2)CC1 | 9.1* | 0 | 0 | 2 | 3
COc1ccc(-c2nn(-c3ccccc3)cc2/C=N/NC(=O)c2ccc(Br)o2)cc1 | -2 | 0 | 2 | -1 | x
O=C(N/N=C/c1cc(Br)ccc1O)c1ccncc1 | -3 | -3 | 0 | 8 | x
CC(C)NS(=O)(=O)c1ccc(NC(=O)C(C)Oc2ccc(C(=O)c3ccccc3)cc2)cc1 (stereo unspecified) | 8.5* | -3 | -1 | 0 | -4
C#CC(C)(O)C1CC(CC(=O)O)C1(C)C (stereo unspecified) | 10* | -1 | x | 3 | -2
O=C(N/N=C/c1ccc(O)c2ncccc12)c1cccc(Br)c1 | 15* | 2 | 3 | 13 | -1
Cc1ccc(S(=O)(=O)Oc2ccccc2N2C(=O)C3C4CCC(C4)C3C2=O)cc1 (stereo unspecified) | -1 | 0 | 1 | 4 | x
Cc1cc(NC(=O)c2cc(-c3cccc(Cl)c3)on2)no1 | -2 | 3 | -1 | 3 | x
CC[n+]1ccc(C)c2cc(S(=O)C(F)(F)F)ccc21 (stereo unspecified) | -2 | -2 | x | -1 | x
Cc1cccc(N2C(=O)CC(SC(=Nc3ccccc3)Nc3ccccc3)C2=O)c1 (stereo unspecified) | -2 | 3 | 0 | 7 | x
COc1ccc(-c2noc(CSc3nc4ccccc4c(=O)n3-c3ccc(C)cc3)n2)cc1 | -2 | 0 | 0 | 0 | x
O=C(Nc1ccc(C(=O)O)cc1)/C(=C\c1ccc2c(c1)OCO2)NC(=O)c1ccccc1 | -16 | 2 | 4 | -8 | x
CCCCNC(=O)CN(Cc1ccco1)S(=O)(=O)c1ccc(C(C)=O)cc1 | 11* | -2 | 0 | 10 | -2
Cc1sc2nc3n(c(=O)c2c1C)CCCS3 | -3 | 2 | 2 | 7 | x
CS(=O)(=O)c1cc([N+](=O)[O-])c(Sc2nc3ccccc3[nH]2)c([N+](=O)[O-])c1 | 8.0* | -5 | -1 | 24 | 10*
NNC(=O)c1oc2nc(-c3ccco3)cc(-c3ccco3)c2c1N | 8.2* | -1 | 2 | 4 | -2
Cc1ccccc1-c1nc(-c2ccc(Br)o2)no1 | -2 | 2 | -1 | 15 | x
COc1ccc(S(=O)(=O)NC2CCCC2)cc1Cl | -3 | -3 | -1 | 15 | x
O=c1cnn(Cc2ccc(F)cc2)c2ccccc12 | -4 | -1 | 3 | 9 | x
CC(C)(C)NC(=S)NNC(=O)[C@H]1C[C@@H]1c1ccccc1 | 8.5* | -1 | -1 | 7 | -1
Fc1ccc2[nH]c3c(N4CCN(c5ccccc5)CC4)ncnc3c2c1 | 1 | 4 | 1 | 21 | x
O=C(c1ccco1)N1CCN(CCCCOc2ccc(F)cc2)CC1 | 9.4* | -2 | -1 | 8 | -2
O=C1C(Cl)=C(NCc2ccco2)C(=O)c2ccccc21 | 14* | 0 | 1 | -30 | 11*
Cc1nnc(N/N=C/c2ccco2)n1N | 16* | -2 | 1 | 10 | -2
COc1ccc(C(=O)NC(=S)Nc2ccc(S(=O)(=O)Nc3cc(C)on3)cc2)cc1OC | 8.2* | -4 | -1 | 13 | -1
SMILES | bovine MsrA act | MC4R ag barr | MsrA inh | MC4R antag cAMP | MsrA activ conf
CCn1c(SCC(=O)N2CCN(S(=O)(=O)c3ccccc3)CC2)nnc1-c1cccs1 | 9.6* | -2 | 1 | 4 | -1
COc1ccc(NC(=O)COC(=O)c2ccc3c(c2)OCCO3)cc1 | -3 | 0 | 1 | 10 | x
COc1ccccc1/C=C1\SC(=S)N(CCC(=O)NCCCN2CCOCC2)C1=O | -3 | 1 | -1 | 12 | x
O=C(Nc1nc2c(s1)CCCC2)c1nn(Cc2ccccc2)c(=O)c2ccccc12 | 5 | -2 | 0 | 11 | x
Cn1c(=O)c2cc(NC(=O)CCc3ccccc3)ccc2n1Cc1cccc(C(F)(F)F)c1 | 7.8* | 0 | 2 | -7 | 0
O=C1C(Nc2ccc(O)cc2)=C/C(=N/S(=O)(=O)c2cccs2)c2ccccc21 | 9.9* | -2 | 49* | -23 | 7.9*
CCOC(=O)N(C)c1c(CC)nc2c(OCCC3CCCCC3)cccn12 | 0 | 0 | 1 | 5 | x
COc1ccc(CNC(=O)C2(C)Cc3c(-c4ccc(C(N)=O)cc4)ccnc3O2)cc1OC (stereo unspecified) | -6 | 2 | -1 | -6 | x
O=C(NCC(c1cccs1)N1CCOCC1)c1ccc([N+](=O)[O-])cc1 (stereo unspecified) | -2 | -1 | 0 | 6 | x
